This note sets out measurements from ChEMBL document CHEMBL1138870, “In vitro and in vivo efficacy and in vitro metabolism of 1-phenyl-3-aryl-2-propen-1-ones against Plasmodium falciparum” (Bioorg Med Chem Lett, 2006).

Structures are written as SMILES. Active and inactive are the calls of the source. The calls are words filed in the database; no cut-off is given here.

The IC50 is the point on the concentration scale where inhibition reaches its midpoint. Higher therefore signals weaker potency in that assay.

In the first data set the test system is Plasmodium falciparum. Put plainly: Antimalarial activity against Plasmodium falciparum W2. Format: functional, organism-based.
Settings: not given
The method, boiled down: (§1)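 Cultured P. falciparum parasites were exposed to compound, and inhibition of [³H]hypoxanthine uptake was measured to give the IC50. Values come from a single experiment.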
In the case of `COc1ccc(C(=O)/C=C/c2cccc3ccccc23)c(OC)c1`, the IC50 stood at 4.6 µM.

On to `O=C(/C=C/c1ccnc2ccccc12)c1ccc(Cl)cc1Cl`, for which half-maximal inhibition (IC50) required 18 µM.

In the case of `O=C(/C=C/c1ccnc2ccccc12)c1cc(Cl)ccc1Cl`, 0.23 µM corresponded to half-maximal inhibition (IC50).

For `COc1ccc(F)cc1C(=O)/C=C/c1ccnc2ccccc12`, half-maximal inhibition (IC50) was put at 4.1 µM.

As for `O=C(/C=C/c1cnc2ccccc2c1)c1cc(F)ccc1F`, the IC50 is 7.8 µM.

`COc1ccc(C(=O)/C=C/c2ccnc3ccccc23)cc1`: the IC50 came to 10 µM.

Molecule `O=C(/C=C/c1cnc2ccccc2c1)c1ccc(Cl)c(Cl)c1` came in with an IC50 of 12 µM.

As for `COc1ccc(C(=O)/C=C/c2cnc3ccccc3c2)cc1F`, 2.7 µM corresponded to half-maximal inhibition (IC50). This IC50 lies about 4.4-fold lower than the previous one.

For the molecule `COc1ccc(F)cc1C(=O)/C=C/c1ccc2ccccc2n1`, the IC50 came to 0.67 µM.

Molecule `COc1ccc(C(=O)/C=C/c2ccnc3ccccc23)c(OC)c1OC` yielded an IC50 of more than 14 µM.

Regarding `COc1ccc(C(=O)/C=C/c2cnc3ccccc3c2)c(OC)c1OC`, the IC50 came out at 2.8 µM.

In the case of `COc1ccc(Cl)cc1C(=O)/C=C/c1cnc2ccccc2c1`, 0.59 µM corresponded to half-maximal inhibition (IC50).

Molecule `COc1ccc(C(=O)/C=C/c2ccc3ccccc3c2)cc1` showed a concentration for half-maximal inhibition (IC50) of more than 17 µM.

`O=C(/C=C/c1ccc2ccccc2n1)c1ccc(F)cc1F`: the IC50 came to 1.3 µM. That is a single-digit micromolar value.

On to `COc1ccc(OC)c(C(=O)/C=C/c2ccc3ccccc3c2)c1`, for which the midpoint of inhibition, the IC50, lay at 5 µM.

`COc1ccc(C(=O)/C=C/c2cnc3ccccc3c2)cc1OC` yielded a 50% inhibitory concentration (IC50) of 2.2 µM.

Take `COc1ccc(C(=O)/C=C/c2ccc3ccccc3n2)cc1`: the 50% inhibitory concentration (IC50) is more than 17 µM.

In the case of `COc1ccc(C(=O)/C=C/c2cnc3ccccc3c2)c(OC)c1`, the concentration for half-maximal inhibition (IC50) was found to be 3.3 µM.

The molecule `COc1cc(F)ccc1C(=O)/C=C/c1cnc2ccccc2c1` returned an IC50 of 1.5 µM. This IC50 lies about 2.2-fold lower than the previous one.

The molecule `COc1ccc(C(=O)/C=C/c2ccc3ccccc3c2)cc1OC` returned a half-inhibitory concentration (IC50) of 7.7 µM.

`COc1ccc(C(=O)/C=C/c2ccc3ccccc3n2)c(OC)c1OC` yielded an IC50 of 3.3 µM.

As for `O=C(/C=C/c1ccnc2ccccc12)c1ccc(F)c(F)c1`, the IC50 was 5.7 µM.

`COc1ccc(C(=O)/C=C/c2ccnc3ccccc23)cc1Cl` displayed a 50% inhibitory concentration (IC50) of 0.95 µM.

Take `COc1ccc(C(=O)/C=C/c2ccc3ccccc3c2)c(OC)c1`: the IC50 was more than 16 µM.

In turn, `O=C(/C=C/c1ccnc2ccccc12)c1ccc(Cl)c(Cl)c1` came in with an IC50 of 0.8 µM.

As for `COc1cc(F)ccc1C(=O)/C=C/c1ccnc2ccccc12`, half-maximal inhibition (IC50) was put at 6.2 µM. Compared with the last molecule, the IC50 is about 7.8-fold higher.

As to `COc1cccc(OC)c1C(=O)/C=C/c1cnc2ccccc2c1`, half-maximal inhibition (IC50) was put at 1.1 µM.

Molecule `COc1ccc(C(=O)/C=C/c2cnc3ccccc3c2)cc1Cl` yielded a half-inhibitory concentration (IC50) of 1.6 µM.

Another data set has as its system Plasmodium falciparum. Put plainly: Antimalarial activity against Plasmodium falciparum D6. It counts as functional, organism-based.
Settings: not given
The gist of the method:
as §1
For `COc1ccc(C(=O)/C=C/c2cccc3ccccc23)c(OC)c1`, half-maximal inhibition (IC50) was put at 4.9 µM.

`O=C(/C=C/c1ccnc2ccccc12)c1ccc(Cl)cc1Cl`: half-maximal inhibition (IC50) was put at 6.2 µM. The IC50 values of the last two molecules are within 1.5-fold of each other.

As to `O=C(/C=C/c1ccnc2ccccc12)c1cc(Cl)ccc1Cl`, the 50% inhibitory concentration (IC50) was found to be 0.19 µM. This IC50 lies about 33-fold lower than the previous one.

Molecule `COc1ccc(F)cc1C(=O)/C=C/c1ccnc2ccccc12` had an IC50 of 5.1 µM. This IC50 is about 27-fold higher than that of the molecule before.

Consider `O=C(/C=C/c1cnc2ccccc2c1)c1cc(F)ccc1F`, for which the concentration for half-maximal inhibition (IC50) turned out to be 5.6 µM. The IC50 values of the last two molecules are within 1.5-fold of each other.

As for `COc1ccc(C(=O)/C=C/c2ccnc3ccccc23)cc1`, the IC50 was determined as 5.4 µM.

`O=C(/C=C/c1cnc2ccccc2c1)c1ccc(Cl)c(Cl)c1`: the IC50 stood at 3.1 µM.

Take `COc1ccc(C(=O)/C=C/c2cnc3ccccc3c2)cc1F`: the IC50 worked out at 1.6 µM. This IC50 is about 1.9-fold lower than that of the molecule before.

For the molecule `COc1ccc(F)cc1C(=O)/C=C/c1ccc2ccccc2n1`, the 50% inhibitory concentration (IC50) came out at 3.8 µM.

With `COc1ccc(C(=O)/C=C/c2ccnc3ccccc23)c(OC)c1OC`, the half-inhibitory concentration (IC50) turned out to be 2.6 µM.

Regarding `COc1ccc(C(=O)/C=C/c2cnc3ccccc3c2)c(OC)c1OC`, the concentration for half-maximal inhibition (IC50) worked out at 6.7 µM.

With `COc1ccc(Cl)cc1C(=O)/C=C/c1cnc2ccccc2c1`, the IC50 was 0.95 µM.

In turn, `COc1ccc(C(=O)/C=C/c2ccc3ccccc3c2)cc1` gave an IC50 of more than 17 µM.

Regarding `O=C(/C=C/c1ccc2ccccc2n1)c1ccc(F)cc1F`, half-maximal inhibition (IC50) required 2.3 µM.

As for `COc1ccc(OC)c(C(=O)/C=C/c2ccc3ccccc3c2)c1`, the IC50 came out at 5.5 µM.

With `COc1ccc(C(=O)/C=C/c2cnc3ccccc3c2)cc1OC`, the IC50 came out at 3.4 µM.

`COc1ccc(C(=O)/C=C/c2ccc3ccccc3n2)cc1` displayed an IC50 of 4.7 µM.

Molecule `COc1ccc(C(=O)/C=C/c2cnc3ccccc3c2)c(OC)c1` displayed a half-maximal inhibitory concentration (IC50) of 4.8 µM.

Regarding `COc1cc(F)ccc1C(=O)/C=C/c1cnc2ccccc2c1`, 1.1 µM corresponded to half-maximal inhibition (IC50).

Molecule `COc1ccc(C(=O)/C=C/c2ccc3ccccc3c2)cc1OC` yielded an IC50 of 9.8 µM.

Take `COc1ccc(C(=O)/C=C/c2ccc3ccccc3n2)c(OC)c1OC`: the half-maximal inhibitory concentration (IC50) is 2.9 µM.

For `O=C(/C=C/c1ccnc2ccccc12)c1ccc(F)c(F)c1`, the IC50 is 9.4 µM.

For the molecule `COc1ccc(C(=O)/C=C/c2ccnc3ccccc23)cc1Cl`, the half-maximal inhibitory concentration (IC50) amounted to 1.8 µM. This IC50 lies about 5.2-fold lower than the previous one.

In turn, `COc1ccc(C(=O)/C=C/c2ccc3ccccc3c2)c(OC)c1` returned an IC50 of 8.7 µM. Compared with the last molecule, the IC50 is about 4.8-fold higher.

The molecule `O=C(/C=C/c1ccnc2ccccc12)c1ccc(Cl)c(Cl)c1` returned a 50% inhibitory concentration (IC50) of 1.7 µM.

On to `COc1cc(F)ccc1C(=O)/C=C/c1ccnc2ccccc12`, for which the concentration for half-maximal inhibition (IC50) came to 6 µM. Against the preceding molecule, the IC50 is about 3.5-fold higher.

`COc1cccc(OC)c1C(=O)/C=C/c1cnc2ccccc2c1` displayed a half-inhibitory concentration (IC50) of 2.2 µM.

`COc1ccc(C(=O)/C=C/c2cnc3ccccc3c2)cc1Cl`: the IC50 is 2.3 µM.

The next data set has as its system Plasmodium falciparum. Put plainly: Resistance index, IC50 of Plasmodium falciparum W2/IC50 Plasmodium falciparum D6. Format: ADME, organism-based. To be noted: in vitro. The gist of the method:
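Ratio of IC50 against P. falciparum W2 to IC50 against strain D6. Each IC50 comes from in vitro inhibition of [3H]hypoxanthine uptake by the parasites, with values from a single experiment.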
With `COc1ccc(C(=O)/C=C/c2cccc3ccccc23)c(OC)c1`, the “Ratio IC50” value was determined as 0.94.

With `O=C(/C=C/c1ccnc2ccccc12)c1ccc(Cl)cc1Cl`, the “Ratio IC50” value is on record as 2.9.

As for `O=C(/C=C/c1ccnc2ccccc12)c1cc(Cl)ccc1Cl`, the “Ratio IC50” value worked out at 1.2.

Regarding `COc1ccc(F)cc1C(=O)/C=C/c1ccnc2ccccc12`, the “Ratio IC50” value was found to be 0.8.

`O=C(/C=C/c1cnc2ccccc2c1)c1cc(F)ccc1F`: the “Ratio IC50” value is 1.4.

As to `COc1ccc(C(=O)/C=C/c2ccnc3ccccc23)cc1`, the “Ratio IC50” value is recorded as 1.9.

On to `O=C(/C=C/c1cnc2ccccc2c1)c1ccc(Cl)c(Cl)c1`, for which the “Ratio IC50” value is 3.9.

On to `COc1ccc(C(=O)/C=C/c2cnc3ccccc3c2)cc1F`, for which the “Ratio IC50” value is 1.7.

For the molecule `COc1ccc(F)cc1C(=O)/C=C/c1ccc2ccccc2n1`, the “Ratio IC50” value was determined as 0.18.

As to `COc1ccc(C(=O)/C=C/c2cnc3ccccc3c2)c(OC)c1OC`, the “Ratio IC50” value is 0.42.

Take `COc1ccc(Cl)cc1C(=O)/C=C/c1cnc2ccccc2c1`: the “Ratio IC50” value was found to be 0.62.

`O=C(/C=C/c1ccc2ccccc2n1)c1ccc(F)cc1F`: the “Ratio IC50” value worked out at 0.57.

As for `COc1ccc(OC)c(C(=O)/C=C/c2ccc3ccccc3c2)c1`, the “Ratio IC50” value stood at 0.91.

As to `COc1ccc(C(=O)/C=C/c2cnc3ccccc3c2)cc1OC`, the “Ratio IC50” value is listed as 0.65.

With `COc1ccc(C(=O)/C=C/c2cnc3ccccc3c2)c(OC)c1`, the “Ratio IC50” value is listed as 0.7.

Consider `COc1cc(F)ccc1C(=O)/C=C/c1cnc2ccccc2c1`, for which the “Ratio IC50” value was determined as 1.4.

For the molecule `COc1ccc(C(=O)/C=C/c2ccc3ccccc3c2)cc1OC`, the “Ratio IC50” value is 0.79.

With `COc1ccc(C(=O)/C=C/c2ccc3ccccc3n2)c(OC)c1OC`, the “Ratio IC50” value came out at 1.1.

Take `O=C(/C=C/c1ccnc2ccccc12)c1ccc(F)c(F)c1`: the “Ratio IC50” value is listed as 0.61.

As to `COc1ccc(C(=O)/C=C/c2ccnc3ccccc23)cc1Cl`, the “Ratio IC50” value stood at 0.53.

On to `O=C(/C=C/c1ccnc2ccccc12)c1ccc(Cl)c(Cl)c1`, for which the “Ratio IC50” value is on record as 0.47.

For the molecule `COc1cc(F)ccc1C(=O)/C=C/c1ccnc2ccccc12`, the “Ratio IC50” value stood at 1.

Regarding `COc1cccc(OC)c1C(=O)/C=C/c1cnc2ccccc2c1`, the “Ratio IC50” value amounted to 0.53.

Take `COc1ccc(C(=O)/C=C/c2cnc3ccccc3c2)cc1Cl`: the “Ratio IC50” value was found to be 0.7.

The next data set relates to Mus musculus. The data set is described as follows: Effect on survival of mice (Mus musculus) infected with Plasmodium berghei at 640 mg/kg, perorally. It counts as functional, organism-based. The arrangement: dose 640 mg/kg.
Settings: not given
The method, boiled down:
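Mice were inoculated intraperitoneally on day 0 with 1.0 × 10⁶ P. berghei P-line-infected red cells. Compound was dissolved in DMSO, diluted with 0.5% hydroxyethylcellulose and 0.1% Tween, and given orally once daily on days 3–7 at 640 mg/kg/dose. Survival of five treated mice was compared with five untreated infected controls.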
For the molecule `O=C(/C=C/c1ccnc2ccccc12)c1cc(Cl)ccc1Cl`, the result was inactive.

Consider `O=C(/C=C/c1ccnc2ccccc12)c1ccc(Cl)c(Cl)c1`, for which the outcome was inactive.
